Experimental data reported in ChEMBL document CHEMBL4024779, “Novel Terminal Bipheny-Based Diapophytoene Desaturases (CrtN) Inhibitors as Anti-MRSA/VISR/LRSA Agents with Reduced hERG Activity” (J Med Chem, 2018).
pIC50: −log10 of the molar value. The source made the active and inactive calls. The calls are words filed in the database; no cut-off is given here.

Legend:
[1] = molecular target: T1, 4,4'-diapophytoene desaturase (4,4'-diaponeurosporene-forming) (Staphylococcus aureus (strain Newman), UniProt O07855); experiment: Inhibition of CrtN in Staphylococcus aureus Newman assessed as reduction in staphyloxanthin levels after 48 hrs by spectrophotometric method-based pigment inhibition assay; set-up: species or system Staphylococcus aureus subsp. aureus str. Newman
T1 sequence (O07855 whole entry): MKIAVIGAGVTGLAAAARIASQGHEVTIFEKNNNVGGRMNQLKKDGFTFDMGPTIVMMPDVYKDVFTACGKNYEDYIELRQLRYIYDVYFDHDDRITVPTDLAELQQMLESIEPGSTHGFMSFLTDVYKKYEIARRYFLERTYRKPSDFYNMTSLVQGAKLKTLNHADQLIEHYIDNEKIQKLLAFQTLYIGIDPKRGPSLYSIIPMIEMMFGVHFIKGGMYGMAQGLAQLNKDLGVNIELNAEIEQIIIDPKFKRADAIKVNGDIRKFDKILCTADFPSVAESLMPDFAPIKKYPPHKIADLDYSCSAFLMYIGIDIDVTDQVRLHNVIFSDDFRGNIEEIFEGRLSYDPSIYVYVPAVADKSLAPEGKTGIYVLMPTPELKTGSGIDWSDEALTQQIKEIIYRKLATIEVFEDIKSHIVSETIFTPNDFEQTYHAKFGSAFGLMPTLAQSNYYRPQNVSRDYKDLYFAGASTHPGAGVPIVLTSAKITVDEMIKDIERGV

[2] = molecular target: T2, 4,4'-diapophytoene desaturase (4,4'-diaponeurosporene-forming) (Staphylococcus aureus (strain USA300), UniProt Q2FDU6); experiment: Inhibition of CrtN in methicillin-resistant Staphylococcus aureus LAC USA300 assessed as reduction in staphyloxanthin levels after 48 hrs by spectrophotometric method-based pigment inhibition assay
T2 sequence (Q2FDU6 whole entry): T1 sequence (O07855 whole entry)

[3] = molecular target: T3, 4,4'-diapophytoene desaturase (4,4'-diaponeurosporene-forming) (Staphylococcus aureus (strain Mu50 / ATCC 700699), UniProt Q99R76); experiment: Inhibition of CrtN in methicillin-resistant Staphylococcus aureus Mu50 assessed as reduction in staphyloxanthin levels after 48 hrs by spectrophotometric method-based pigment inhibition assay; set-up: species or system Staphylococcus aureus subsp. aureus Mu50
T3 sequence (Q99R76 whole entry): T1 sequence (O07855 whole entry)

[4] = Cytotoxicity against HEK293 cells after 43 hrs by Alamar blue dye-based fluorescence assay; type: cell-based; conditions: human
[5] = molecular target: T1, 4,4'-diapophytoene desaturase (4,4'-diaponeurosporene-forming); experiment: Inhibition of Staphylococcus aureus Newman 6His-tagged CrtN expressed in Escherichia coli BL21 (DE3)/pET28a::CrtN assessed as reduction in staphyloxanthin levels using diapophytoene as substrate after overnight incubation by spectrophotometric analysis; set-up: species or system Staphylococcus aureus subsp. aureus str. Newman
[6] = tested on: Staphylococcus aureus; experiment: Antibacterial activity against Staphylococcus aureus Newman assessed as change in bacterial growth at 0.2 mM […]; type: functional
[7] = tested on: Staphylococcus aureus; experiment: Antibacterial activity against methicillin-resistant Staphylococcus aureus USA400 MW2 assessed as change in bacterial growth at 0.2 mM […]; type: functional
[8] = tested on: Staphylococcus aureus; experiment: Antibacterial activity against methicillin-resistant Staphylococcus aureus Mu50 assessed as change in bacterial growth at 0.2 mM […]; type: functional
[9] = tested on: Staphylococcus aureus; experiment: In vivo anti-virulence activity against Staphylococcus aureus Newman infected in BALB/c mouse model assessed as reduction in bacterial load in kidneys at 0.4 mg bid for 4.5 days administered intraperitoneally 24 hrs prior to infection by serial dilution method; type: functional, organism-based
Method in brief: (§1)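 Mice (n=10 per group) got 2.3 × 10^7 CFU S. aureus Newman by retro-orbital injection. Compound was given intraperitoneally b.i.d., either 24 h before infection (4.5 d) or 6 h after infection (3.5 d). Mice were sacrificed after 4.5 d and CFU counted in kidneys and hearts. Groups were compared by two-tailed Mann-Whitney test.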

[10] = tested on: Staphylococcus aureus; experiment: In vivo anti-virulence activity against Staphylococcus aureus Newman infected in BALB/c mouse model assessed as reduction in bacterial load in heart at 0.1 mg bid for 4.5 days administered intraperitoneally 24 hrs prior to infection by serial dilution method; type: functional, organism-based; method in brief: as §1
[11] = tested on: Staphylococcus aureus; experiment: In vivo anti-virulence activity against methicillin-resistant Staphylococcus aureus Mu50 infected in BALB/c mouse model assessed as reduction in bacterial load in kidneys at 0.4 mg bid for 4.5 days administered intraperitoneally 24 hrs prior to infection by serial dilution method; type: functional; set-up: scale not given: the % may be the effect or the level left
Method in brief: (§2)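 Mice (n=10 per group) infected retro-orbitally with S. aureus Mu50 (1.1 × 10^9 or 1.3 × 10^9 CFU) or NRS271 (2.3 × 10^8 CFU). Compound given i.p. b.i.d., either 6 h after infection for 3.5 d or 24 h before infection for 4.5 d. Mice killed after 4.5 d; log10 CFU per organ counted in kidneys and hearts. Two-tailed Mann−Whitney test.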

[12] = tested on: Staphylococcus aureus; experiment: In vivo anti-virulence activity against methicillin-resistant Staphylococcus aureus Mu50 infected in BALB/c mouse model assessed as reduction in bacterial load in kidneys at 0.1 mg bid for 4.5 days administered intraperitoneally 24 hrs prior to infection by serial dilution method; type: functional; set-up: scale not given: the % may be the effect or the level left; method in brief: as §2
[13] = tested on: Staphylococcus aureus; experiment: In vivo anti-virulence activity against methicillin-resistant Staphylococcus aureus Mu50 infected in BALB/c mouse model assessed as reduction in bacterial load in heart at 0.4 mg bid for 4.5 days administered intraperitoneally 24 hrs prior to infection by serial dilution method; type: functional; set-up: scale not given: the % may be the effect or the level left; method in brief: as §2
[14] = tested on: Staphylococcus aureus; experiment: In vivo anti-virulence activity against methicillin-resistant Staphylococcus aureus Mu50 infected in BALB/c mouse model assessed as reduction in bacterial load in heart at 0.1 mg bid for 4.5 days administered intraperitoneally 24 hrs prior to infection by serial dilution method; type: functional; set-up: scale not given: the % may be the effect or the level left
Method in brief: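 Mice were challenged with 1.3 × 10^9 CFU Mu50. Compound was given intraperitoneally, either 24 h before or 6 h after infection. Log10 CFU was counted in kidneys and hearts.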

[15] = tested on: Staphylococcus aureus; experiment: In vivo anti-virulence activity against methicillin-resistant Staphylococcus aureus NRS271 infected in BALB/c mouse model assessed as reduction in bacterial load in kidneys at 0.1 mg bid for 4.5 days administered intraperitoneally 24 hrs prior to infection by serial dilution method; type: functional; set-up: scale not given: the % may be the effect or the level left; method in brief: as §2
[16] = tested on: Staphylococcus aureus; experiment: In vivo anti-virulence activity against methicillin-resistant Staphylococcus aureus NRS271 infected in BALB/c mouse model assessed as reduction in bacterial load in kidneys at 0.1 mg bid for 3.5 days administered intraperitoneally 6 hrs post infection by serial dilution method; type: functional; set-up: scale not given: the % may be the effect or the level left; method in brief: as §2
[17] = tested on: Staphylococcus aureus; experiment: In vivo anti-virulence activity against methicillin-resistant Staphylococcus aureus NRS271 infected in BALB/c mouse model assessed as reduction in bacterial load in heart at 0.4 mg bid for 4.5 days administered intraperitoneally 24 hrs prior to infection by serial dilution method; type: functional; set-up: scale not given: the % may be the effect or the level left; method in brief: as §2
[18] = tested on: Staphylococcus aureus; experiment: In vivo anti-virulence activity against methicillin-resistant Staphylococcus aureus NRS271 infected in BALB/c mouse model assessed as reduction in bacterial load in heart at 0.1 mg bid for 4.5 days administered intraperitoneally 24 hrs prior to infection by serial dilution method; type: functional; set-up: scale not given: the % may be the effect or the level left; method in brief: as §2
[19] = tested on: Staphylococcus aureus; experiment: In vivo anti-virulence activity against methicillin-resistant Staphylococcus aureus NRS271 infected in BALB/c mouse model assessed as reduction in bacterial load in heart at 0.4 mg bid for 3.5 days administered intraperitoneally 6 hrs post infection by serial dilution method; type: functional; set-up: scale not given: the % may be the effect or the level left; method in brief: as §2
[20] = tested on: Staphylococcus aureus; experiment: In vivo anti-virulence activity against methicillin-resistant Staphylococcus aureus NRS271 infected in BALB/c mouse model assessed as reduction in bacterial load in heart at 0.1 mg bid for 3.5 days administered intraperitoneally 6 hrs post infection by serial dilution method; type: functional; set-up: scale not given: the % may be the effect or the level left; method in brief: as §2

| Structure (SMILES) | pIC50 [1] | pIC50 [2] | pIC50 [3] | CC50 at 43 h [4] | pIC50 [5] | Activity [6] | Activity [7] | Activity [8] | Activity [9] | Activity [10] | Activity [11] | Activity [12] | Activity [13] | Activity [14] | Activity [15] | Activity [16] | Activity [17] | Activity [18] | Activity [19] | Activity [20] |
| --- | --- | --- | --- | --- | --- | --- | --- | --- | --- | --- | --- | --- | --- | --- | --- | --- | --- | --- | --- | --- |
| CN(C/C=C/c1ccc(-c2ccccc2)cc1)Cc1cccc2cc[nH]c12.Cl | 8.48 | 8.40 | 9.40 | 26500 nM | 6.70 | inactive | inactive | inactive | inactive | inactive | >95% | >95% | >95% | >95% | >95% | >95% | >95% | >95% | >95% | >95% |
| CN(C/C=C/c1ccc(-c2ccccc2)cc1)Cc1coc2ccccc12.Cl | 8.70 | 8.72 | 9.10 | 48100 nM | 6.40 | inactive | inactive | inactive | Active | Active | >95% | >95% | >95% | >95% | >95% | >95% | >95% | >95% | >95% | >95% |
